Test results: ChEMBL document CHEMBL3414569, “Amino acid modified xanthone derivatives: novel, highly promising membrane-active antimicrobials for multidrug-resistant Gram-positive bacterial infections” (J Med Chem, 2015)
Values after ≈ are worked out from the molar mass of the structure shown. Active and inactive are the calls of the source.

Assays:
Streptococcus = test: Antimicrobial activity against Streptococcus isolates by broth macrodilution method; format: functional
Mus musculus [1] = test: Toxicity in C57BL6 mouse eye assessed as effect on corneal clarity at 3 mg/ml applied topically 5 times/day for 4 days by slit lamp biomicroscopy; format: organism-based, Cornea; conditions: in vivo, topical_or_ocular, 96 h
Summary of the method: (§1)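 Three healthy wild-type C57BL6 mice (6−8 weeks) per treatment received 0.5, 1 or 3 mg/mL compound in 10 mM PBS. Applied topically to the eye 5 times/day for 4 days. Corneal clarity checked daily through day 4 by slit-lamp biomicroscopy; histological sections also inspected.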

Bacillus cereus = test: Antimicrobial activity against Bacillus cereus ATCC 11778 by broth macrodilution method; format: functional
Summary of the method: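 CLSI broth macrodilution in Mueller Hinton broth. Inoculum was made by direct colony suspension from colonies on an 18−20 h tryptic soy agar plate. The value is the MIC.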

Mus musculus [2] = test: Toxicity in C57BL6 mouse eye assessed as induction of toxicity related clinical signs at 3 mg/ml applied topically 5 times/day for 4 days; format: organism-based; conditions: in vivo, topical_or_ocular, 96 h; summary of the method: as §1
[3] = Selectivity index, ratio of HC50 for induction of hemolysis in New Zealand white rabbit RBC to MIC for Staphylococcus aureus DM09809R
Mus musculus [4] = test: Toxicity in C57BL6 mouse eye assessed as inflammatory response at 3 mg/ml applied topically 5 times/day for 4 days by slit lamp biomicroscopy; format: organism-based; conditions: in vivo, topical_or_ocular, 96 h; summary of the method: as §1
Staphylococcus aureus [5] = test: Antimicrobial activity against methicillin resistant Staphylococcus aureus DM09809R by broth macrodilution method; format: functional
Summary of the method: (§2)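 Broth macrodilution MIC in Mueller Hinton broth following CLSI guidelines. Inoculum was prepared by direct colony suspension from an 18−20 h tryptic soy agar plate.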

Mus musculus [6] = test: Toxicity in C57BL6 mouse eye assessed as effect on wound closure at 3 mg/ml applied topically 5 times/day for 4 days by slit lamp biomicroscopy; format: organism-based; conditions: in vivo, topical_or_ocular, 96 h
Enterococcus [7] = test: Antimicrobial activity against vancomycin-resistant Enterococcus isolates by broth macrodilution method; format: functional
Lipid bilayer [8] = test: Induction of vesicle leakage in DOPC large unilamellar vesicles assessed as calcein release at 1/16 compound to lipid ratio by fluorescence assay; format: functional
Summary of the method: (§3)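 100 nm LUVs (DOPE/DOPG 75/25 or DOPC) made by film hydration in 80 mM calcein, 50 mM HEPES, 100 mM NaCl, 0.3 mM EDTA, pH 7.4. Then 7 freeze–thaw cycles, 15 extrusions and Sephadex G-50 clean-up. Compound added from DMF (<0.2%) at 50 μM final phospholipid. Fluorescence read at ex 490/em 520 nm for 30 min; 0.1% Triton X-100 set 100% lysis; three independent experiments.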

Staphylococcus aureus [9] = test: Antimicrobial activity against Staphylococcus aureus DM4001 by broth macrodilution method; format: functional; summary of the method: as §2
Staphylococcus aureus [10] = test: Antimicrobial activity against methicillin sensitive Staphylococcus aureus isolates by broth macrodilution method; format: functional
Corynebacterium jeikeium = test: Antimicrobial activity against Corynebacterium jeikeium isolates by broth macrodilution method; format: functional
Staphylococcus aureus [11] = test: Antimicrobial activity against multidrug resistant Staphylococcus aureus isolates by broth macrodilution method; format: functional
Staphylococcus aureus [12] = test: Antimicrobial activity against vancomycin-intermediate sensitive Staphylococcus aureus isolates by broth macrodilution method; format: functional
Staphylococcus aureus [13] = test: Antimicrobial activity against Staphylococcus aureus ATCC 29213 at 0.5 times MIC measured after 17 passages by multistep passage drug resistance selection study relative to wild type Staphylococcus aureus ATCC 29213 before passage; format: functional
Summary of the method: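 Multipassage selection in S. aureus ATCC29213 across an eight-concentration dilution series. Growth was read after 20−22 h. Bacteria growing at 0.5 × MIC were repassaged into a fresh series, 17 passages in total. Resistance was defined as a more than 4-fold rise over the initial MIC.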

Staphylococcus aureus [14] = test: Antimicrobial activity against Staphylococcus aureus ATCC 29213 by broth macrodilution method; format: functional; summary of the method: as §2
Lipid bilayer [15] = test: Induction of vesicle leakage in DOPE/DOPG large unilamellar vesicles assessed as calcein release at 1/64 compound to lipid ratio by fluorescence assay; format: functional; summary of the method: as §3
Staphylococcus aureus [16] = test: Antimicrobial activity against Staphylococcus aureus ATCC 29213 in absence of 4% BSA by broth macrodilution method; format: functional; summary of the method: as §2
Staphylococcus aureus [17] = test: Antimicrobial activity against teicoplanin intermediate resistant Staphylococcus aureus isolates by broth macrodilution method; format: functional
[18] = Selectivity index, ratio of HC50 for induction of hemolysis in New Zealand white rabbit RBC to MIC for Bacillus cereus ATCC 11778
[19] = Induction of hemolysis in New Zealand white rabbit RBC after 1 hr; format: cell-based, Oryctolagus cuniculus, Erythrocyte; conditions: New Zealand white, red blood cells (RBC)
Summary of the method: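 Fresh red blood cells isolated from New Zealand white rabbits. Lysis measured over a compound concentration series; HC50 taken as the concentration lysing 50% of RBCs.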

Lipid bilayer [20] = test: Induction of vesicle leakage in DOPC large unilamellar vesicles assessed as calcein release at 1/64 compound to lipid ratio by fluorescence assay
[21] = Selectivity index, ratio of HC50 for induction of hemolysis in New Zealand white rabbit RBC to MIC for Staphylococcus aureus DM4001
Staphylococcus aureus [22] = test: Antimicrobial activity against methicillin resistant Staphylococcus aureus isolates by broth macrodilution method; format: functional
[23] = Selectivity index, ratio of HC50 for induction of hemolysis in New Zealand white rabbit RBC to MIC for Staphylococcus aureus DM21455
Enterococcus [24] = test: Antimicrobial activity against vancomycin-sensitive Enterococcus isolates by broth macrodilution method; format: functional
Listeria monocytogenes = test: Antimicrobial activity against Listeria monocytogenes isolates by broth macrodilution method; format: functional
[25] = test system: Staphylococcus epidermidis; test: Antimicrobial activity against Staphylococcus epidermidis isolates by broth macrodilution method; format: functional
Staphylococcus aureus [26] = test: Antimicrobial activity against methicillin resistant Staphylococcus aureus DM21455 in presence of 4% BSA by broth macrodilution method; format: functional
Summary of the method: (§4)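 MIC by CLSI broth macrodilution in Mueller Hinton broth, with BSA added to the bacterial suspension at a final 4% w/v. Inoculum was made by direct colony suspension from an 18−20 h tryptic soy agar plate.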

[27] = Retention time of the compound; format: physicochemical
Summary of the method: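 Reverse-phase HPLC of 20 μL injections of a 10 μg/mL sample at 1 mL/min. Gradient: 5−55% ACN over 5 min, then 55−95% over 15 min.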

Staphylococcus aureus [28] = test: Antimicrobial activity against Staphylococcus aureus ATCC 29213 infected in mouse cornea infection model assessed as reduction in viable bacterial count at 0.3% solution applied topically 5 times/day dosed 1 day after infection relative to control; format: functional
Summary of the method: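 Mouse cornea given three superficial 1 mm scratches on one eye under ketamine/xylazine, then 10 μL of S. aureus ATCC 29213 suspension (1 × 10^8 CFU/mL in USP phosphate buffer) applied topically. Treated topically 5 times/day from day 1 postinfection; PBS negative control; 4 mice/group killed on days 1, 2 and 3. Corneas homogenized in 0.9% NaCl with 0.25% BSA, plated in duplicate on TSA (48 h, 35 °C); log10 CFU/cornea.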

Staphylococcus aureus [29] = test: Antimicrobial activity against methicillin resistant Staphylococcus aureus DM21455 by broth macrodilution method; format: functional; summary of the method: as §2
Lipid bilayer [30] = test: Induction of vesicle leakage in DOPE/DOPG large unilamellar vesicles assessed as calcein release at 1/16 compound to lipid ratio by fluorescence assay; format: functional; summary of the method: as §3
Staphylococcus aureus [31] = test: Antimicrobial activity against methicillin resistant Staphylococcus aureus DM21455 in absence of 4% BSA by broth macrodilution method; format: functional; summary of the method: as §2
Staphylococcus aureus [32] = test: Antimicrobial activity against Staphylococcus aureus ATCC 29213 in presence of 4% BSA by broth macrodilution method; format: functional; summary of the method: as §4
Lipid bilayer [33] = test: Induction of vesicle leakage in DOPE/DOPG large unilamellar vesicles assessed as calcein release at 1/32 compound to lipid ratio by fluorescence assay; format: functional; summary of the method: as §3
Staphylococcus aureus [34] = test: Antimicrobial activity against epidemic methicillin resistant Staphylococcus aureus isolates by broth macrodilution method; format: functional

COC(=O)C(CCCNC(=N)N)NC(=O)C(CCCNC(=N)N)NC(=O)COc1cc2oc3cc(OCC(=O)NC(CCCNC(=N)N)C(=O)NC(CCCNC(=N)N)C(=O)OC)c(OC)c(CC=C(C)C)c3c(=O)c2c(O)c1CC=C(C)C (stereo not drawn)
MIC (Streptococcus): 2 µg/mL (≈ 1.7 µM) | Activity (Mus musculus [1]): Non-toxic | MIC (Bacillus cereus): 3 µg/mL (≈ 2.54 µM) | Activity (Mus musculus [2]): Non-toxic | Selectivity Index [3]: 92 | Activity (Mus musculus [4]): Non-toxic | MIC (Staphylococcus aureus [5]): 3 µg/mL (≈ 2.54 µM) | Activity (Mus musculus [6]): Non-toxic | MIC (Enterococcus [7]): 1 µg/mL (≈ 0.848 µM) | Activity (Lipid bilayer [8]): < 15% | MIC (Staphylococcus aureus [9]): 0.5 µg/mL (≈ 0.424 µM) | MIC (Staphylococcus aureus [10]): 2 µg/mL (≈ 1.7 µM) | MIC (Corynebacterium jeikeium): 2 µg/mL (≈ 1.7 µM) | MIC (Staphylococcus aureus [11]): 2 µg/mL (≈ 1.7 µM) | MIC (Staphylococcus aureus [12]): 2 µg/mL (≈ 1.7 µM) | Activity (Staphylococcus aureus [13]): Active | MIC (Staphylococcus aureus [14]): 2 µg/mL (≈ 1.7 µM) | Activity (Lipid bilayer [15]): 24.6% | MIC (Staphylococcus aureus [16]): 3.12 µg/mL (≈ 2.65 µM) | MIC (Staphylococcus aureus [17]): 2 µg/mL (≈ 1.7 µM) | Selectivity Index [18]: 92 | HC50 at 1 h [19]: 277 µg/mL | Activity (Lipid bilayer [20]): < 15% | Selectivity Index [21]: 92 | MIC (Staphylococcus aureus [22]): 2 µg/mL (≈ 1.7 µM) | Selectivity Index [23]: 92 | MIC (Enterococcus [24]): 2 µg/mL (≈ 1.7 µM) | MIC (Listeria monocytogenes): 2 µg/mL (≈ 1.7 µM) | MIC [25]: 2 µg/mL (≈ 1.7 µM) | MIC (Staphylococcus aureus [26]): 12.5 µg/mL | Retention_time [27]: 6.49 min | inhibition (INH) (Staphylococcus aureus [28]): 99.9% | MIC (Staphylococcus aureus [29]): 2 µg/mL (≈ 1.7 µM) | Activity (Lipid bilayer [30]): 99.2% | MIC (Staphylococcus aureus [31]): 1.56 µg/mL (≈ 1.32 µM) | MIC (Staphylococcus aureus [32]): 12.5 µg/mL | Activity (Lipid bilayer [33]): 67.9% | MIC (Staphylococcus aureus [34]): 2 µg/mL (≈ 1.7 µM)
